Results gathered from unrelated publications.
Protocols differ between the studies behind these lines.
Target: Vascular endothelial growth factor receptor 3 (FLT4, Homo sapiens, UniProt P35916)

The remaining binding of `O=C(NCC1CCOCC1)c1n[nH]cc1NC(=O)c1c(F)cccc1F` is reported as 95% (binding; competition with immobilised ligand; 1 µM).
The remaining binding of `CNCc1ccccc1-c1csc([C@@H](C)Nc2nc(C)nc3cc(OC)c(OC)cc23)c1` is reported as 83% (cell-free assay; competition with immobilised ligand; 1 µM).
With `CN(C)c1nccc(-c2cnc3ncccn23)n1` the remaining binding was 88% (binding; 1 µM).
For `Nc1c(C(=O)NCc2ccc(C(=O)NCCCC3CCCCC3)cc2)cnn1-c1ccccc1`, the remaining binding was 100% (cell-free assay; competition with immobilised ligand; 0.1 µM).
The remaining binding of `C=CC(=O)N1CCC(C(=O)NCC(=O)N2CCN(c3nc(-c4cnc(N)nc4C(F)F)nc(N4CCOCC4)n3)CC2)CC1` is reported as 96% (binding; competition with immobilised ligand; 1 µM).
`N[C@@H]1CCN(c2nccc(-c3cnn4ncccc34)n2)C1` gave a remaining binding of 100% (binding; 1 µM).
For `N#Cc1ccc(Nc2ccc3[nH]c(=O)[nH]c3c2)c(Cl)c1`, the remaining binding was 100% (cell-free assay; competition with immobilised ligand; 1 µM).
`O=C(c1ccc(Nc2ncc(Cl)c(-c3cc4ccccc4s3)n2)cc1)N1CCC(N2CCCC2)CC1` gave a remaining binding of 0.7% (binding; competition with immobilised ligand; 1 µM).
For `CCN1CCN(Cc2ccc(C(=O)Nc3ccc(C)c(Oc4ccc5c(c4)CC(=O)N5)c3)cc2C(F)(F)F)CC1`, the remaining binding was 100% (binding; competition with immobilised ligand; 1 µM).
With `O=C(c1ccc(Nc2nccc(-c3cc4ccccc4s3)n2)cc1)N1CCC(N2CCCC2)CC1` the remaining binding was 30% (binding; competition with immobilised ligand; 1 µM).
For `C[C@@H](c1ccc(-n2cnc3c(N)ncnc32)cc1)N1CCc2nn(C)c(Cc3ccccc3)c2C1=O`, the remaining binding was 91% (binding; competition with immobilised ligand; 0.1 µM).
The remaining binding of `c1cnn2ncc(-c3ccnc(N4CCC45COC5)n3)c2c1` is reported as 92% (binding; 1 µM).
`CCS(=O)(=O)c1cc2cc(C[C@](O)(CC(C)(C)c3ccc(F)cc3C(N)=O)C(F)(F)F)[nH]c2cn1` gave a remaining binding of 95% (cell-free assay; competition with immobilised ligand; 1 µM).
`O=C(NCCCN1CCOCC1)c1ccc(Nc2nccc(-c3cc4ccccc4s3)n2)cc1` gave a remaining binding of 50% (binding; competition with immobilised ligand; 1 µM).
For `CNC(=O)[C@@H]1CC[C@@H](n2c(-c3ccc4cnccc4c3)nc3ccc(C(=O)NCc4cccc(C(N)=O)c4)cc32)C1`, the remaining binding was 100% (binding; competition with immobilised ligand; 1 µM).
`C[C@H]1CCN(c2nccc(-c3cnn4ncccc34)n2)C1` has a remaining binding of 100% (binding; 1 µM).
`CC(C)CC(=O)N1CCc2nc(-c3ccc(Br)cc3)nc(N(C)Cc3ccccc3)c2C1` has a remaining binding of 100% (cell-free assay; competition with immobilised ligand; 0.1 µM).
With `CN(CCCC(F)(F)F)c1nccc(-c2cnn3ncccc23)n1` the remaining binding was 100% (binding; 1 µM).
For `CCN(CC)CCCCNc1ncc2cc(-c3cc(OC)cc(OC)c3)c(NC(=O)NC(C)(C)C)nc2n1`, the remaining binding was 6% (cell-free assay; competition with immobilised ligand; 1 µM).
The remaining binding of `COc1cnc(Nc2cccc(S(N)(=O)=O)c2)nc1N1CCN(c2ccccc2)C(=O)C1` is reported as 100% (binding; competition with immobilised ligand; 1 µM).
`CN(C)c1nccc(-c2cnn3ncccc23)n1` gave a remaining binding of 100% (binding; 1 µM).
`Cc1nc(N2CC[C@@H](O)C2)ncc1-c1cc(C(F)(F)F)cc2[nH]ncc12` has a remaining binding of 100% (cell-free assay; competition with immobilised ligand; 1 µM).
